In publication PMC9293090 (Journal of Neurochemistry, 2021):

What was measured:
[1] = target: T1, GCS (Homo sapiens, UniProt Q16739); experiment: Steady-state kinetic GCS competition experiment; format: biochemical; settings: for K m / V max: for UDP-glucose, fixed ceramide 7.4 μM; for inhibition mode of GCS against UDP-glucose: various UDP-glucose concentrations; for inhibition mode of GCS against ceramide: various ceramide concentrations
T1 sequence (Q16739 1-394): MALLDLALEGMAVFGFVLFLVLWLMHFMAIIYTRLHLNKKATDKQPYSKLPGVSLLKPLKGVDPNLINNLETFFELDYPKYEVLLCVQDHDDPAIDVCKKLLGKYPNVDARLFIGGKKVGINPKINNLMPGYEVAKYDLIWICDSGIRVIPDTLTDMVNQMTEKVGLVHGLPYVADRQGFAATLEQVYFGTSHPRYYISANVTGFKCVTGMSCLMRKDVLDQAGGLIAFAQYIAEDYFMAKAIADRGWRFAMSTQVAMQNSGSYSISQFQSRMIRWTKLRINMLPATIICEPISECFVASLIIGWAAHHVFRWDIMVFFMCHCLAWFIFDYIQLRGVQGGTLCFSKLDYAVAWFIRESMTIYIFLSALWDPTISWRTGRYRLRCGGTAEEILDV

[2] = target: T1, GCS; experiment: Affinity selection mass spectrometry; format: binding
Outline: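 Compound at various concentrations was incubated 60 min at 20-25°C with 10 μg/ml GCS-expressing microsomal protein in 20 mM Tris–HCl pH 7.5, 1 mM DTT, 0.01% Tween20, plus 200 μM UDP-glucose, 70 μM C8-ceramide, or neither. Bound and free compound were separated by […] through Sephadex G50-Fine. The eluent was denatured with 70% acetonitrile, and compound was quantified by LC/MS. Specific binding = counts with GCS minus counts without GCS.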

[3] = test system: GlcSph; settings: clinical trial, therapeutic dose; ref Mistry et al., 2017; cited from earlier work
[4] = test system: GlcCer; settings: ref Larsen et al., 2012; cited from earlier work
[5] = presence of UDP-glucose (200 μM)

CC(C)(NC(=O)O[C@@H]1CN2CCC1CC2)c1csc(-c2ccc(F)cc2)n1 [Venglustat]
K m [1]: 2.53 ± 0.09 µM | V max [1]: 38.58 ± 0.32 µmol/min | inhibition mode of GCS against UDP-glucose [1]: uncompetitive | inhibition mode of GCS against ceramide [1]: noncompetitive | binding to GCS by AS-MS ([2]; absence of UDP-glucose): not detected | binding to GCS by AS-MS [2, 5]: bind GCS

CCCCCCCC(=O)N[C@H](CN1CCCC1)[C@H](O)c1ccc2c(c1)OCCO2 [Eliglustat]
K m [1]: 2.37 ± 0.11 µM | V max [1]: 37.60 ± 0.45 µmol/min | inhibition mode of GCS against UDP-glucose [1]: uncompetitive | inhibition mode of GCS against ceramide [1]: noncompetitive | binding to GCS by AS-MS ([2]; absence of UDP-glucose): not detected | binding to GCS by AS-MS [2, 5]: bind GCS | reduction of GlcSph concentration in the plasma [3]: 40% | effect on the GlcCer level in the brain [4]: no significant effect
